From PubChem
Many of the other results were omitted from the sample, so hits are more common in it than they were.
MPTP inh: mitochondrial permeability transition pore inhibitors, primary screen, biochemical, isolated mouse mitochondria, absorbance | Ca2+ swelling absorbance, 30 min | inhibition, % at 10 µM | 1.4% of 360,000 active | AID 602449, 2012;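 active = inhibition of 50% or more, scaled per plate between neutral and stimulator controls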
Lmaj promast: Leishmania major promastigote growth inhibition, primary screen | Leishmania major promastigotes, resazurin fluorescence viability | 9% of 200,000 active | inhibition, % at 10 µM; in the data active = inhibition above about 50%;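 also: promastigotes grown with compound for 44 hours at 28 °C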
Lipid droplet: inhibitors of hepatocyte lipid droplet formation, primary screen, imaging, high-throughput imaging, BODIPY stain. AID 1656, 2009. inhibition, % at 6.5 µM. AML12 mouse hepatocytes, oleate lipid droplets. 0.4% of 240,000 active;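 active = lipid droplet intensity inhibited by at least 50%, with more than 500 cells counted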
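Material – mouse AML12 hepatocyte cell line, fixed after treatment · Compound dosing – one dose, 6.5 µM compound · Times – compound with oleate, overnight · Measured by – Image-based BODIPY and DAPI two-channel analysis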
DTT redox prof: compounds producing H2O2 with reducing agent – biochemical, NIH compound library profiling, artefact control for MLSCN library redox annotation, primary screen | DTT-dependent redox cycling H2O2, phenol red/HRP absorbance; 100% = 100 µM peroxide control, 0% = buffer | activation, % at 10 µM | 0.03% of 200,000 active;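 active = activation of at least 50% relative to the plate's high and low controls in the primary single-dose screen; inactive = activation below 50%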;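 also: compound incubated with DTT at 0.8 mM final as the reducing agent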
T cruzi inh: inhibitors of intracellular T. cruzi growth, primary screen, luminescence, NIH3T3 host cells | inhibition, % (no concentration beside the values) | AID 1885, 2009 | T. cruzi beta-gal in NIH3T3, 90 h | 1.4% of 300,000 active;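 active = mean inhibition across valid replicates above about 55%, limit read from the data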;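 also: signal also drops with host cell toxicity which is not excluded here; higher percent means less beta-gal luminescence so fewer parasites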
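System: NIH/3T3 fibroblasts plus reporter T. cruzi. Medium: DMEM plus 2% FBS. Probe or stimulus: 5000 reporter trypomastigotes per well. Compound: single 50 nL compound addition per well in DMSO. Incubation: co-culture of at least 90 h after 3 h attachment. Detection: GalScreen β-gal luminescence, detergent lysis, 60 min. Evaluation: parasite load inhibition, %.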
Large screens that a line does not name were inactive.

Cc1ccc(NC(=O)COC(=O)c2cccc3c(=O)c(C)c(-c4ccccc4)oc23)cc1	Lmaj promast 65.9 (no result: DTT redox prof)
COC(=O)CSc1nnc(C)c(=O)[nH]1	none
O=S(=O)(Cc1cc(Sc2ccc(Cl)cc2)nc(-c2ccccc2)n1)c1ccccc1	T cruzi inh 55
Cc1ccccc1OCCCCCNCCO	Lmaj promast 61.7
C/C(=N\NC(=O)c1cccc(S(=O)(=O)N2CCOCC2)c1)c1ccc(OCC(=O)N(C)C)cc1	none (no result: Lmaj promast, Lipid droplet, DTT redox prof)
N#CCC(=O)N/N=C/c1ccc(Cl)cc1	none (no result: Lmaj promast, DTT redox prof)
COc1ccc(-c2n(Cc3ccccc3)c3ccccc3[n+]2Cc2ccccc2)cc1	Lmaj promast 99.6
COC(=O)C[C@@H]1C=C[C@@H](NC(=O)NC2CCCC2)[C@@H](CO)O1	none (no result: Lmaj promast, Lipid droplet, DTT redox prof, T cruzi inh)
Cc1cc(NC(=O)c2ccccc2)n(-c2nc3ccccc3[nH]2)n1	none
CCC(C)(C)C1CCc2nc3ccccc3c(C(=O)OC(C)C(=O)Nc3c(C)n(C)n(-c4ccccc4)c3=O)c2C1 (stereo unspecified)	Lmaj promast 84
COC(=O)c1ccc(NC(=O)CNc2ccccc2)cc1	Lmaj promast 76
CCS(=O)(=O)c1ccc2oc(Nc3cccc(OC)c3)nc2c1	none
COc1ccc(/C=C/C(=O)c2cc(F)ccc2OC(=O)c2ccccc2C)cc1OC	Lmaj promast 60, Lipid droplet inconclusive
COC(=O)c1ccc(COc2ccccc2/C=C(\C#N)C(=O)Nc2c(C)cccc2C)cc1	Lmaj promast 98
CCN(CCCNC(=O)C1c2ccccc2C(=O)N(CCOC)C1c1ccc(F)cc1)Cc1ccccc1 (stereo unspecified)	Lmaj promast 99.2
CCN=C1S/C(=C\c2ccc(O)c(OCC)c2)C(=O)N1CC	none
O=C(NC(=S)NCCO)c1sc2ccccc2c1Cl	Lmaj promast 63
CC(C)CCNC(=O)NC(=O)CSc1ncccn1	none
CC(Oc1ccc2c(-c3ccccc3)cc(=O)oc2c1)C(=O)N1CCC[C@@H]1C(N)=O (stereo partly specified)	none (no result: Lmaj promast, Lipid droplet, DTT redox prof)
COc1ccc(CCNC(=S)Nc2ccc(C(C)C)cc2)cc1	none (no result: Lmaj promast, DTT redox prof)
CC(C)c1ccc(CN(C)CC(O)c2ccccc2)cc1 (stereo unspecified)	Lmaj promast 74.7
Nc1c(-c2ccccc2)nc(Cl)nc1-c1ccccc1	none (no result: Lipid droplet)
CCOc1ccc(S(=O)(=O)NNC(=S)Nc2ccc(Br)cc2)cc1	Lmaj promast 62
CC1(C(=O)NCc2ccccc2Br)CCN1C(=O)CCc1ccc(Cl)cc1Cl (stereo unspecified)	none (no result: Lmaj promast, Lipid droplet, DTT redox prof, T cruzi inh)
COc1cc(/C=N/NC(=O)c2ccc(COc3cc(C)ccc3C(C)C)cc2)cc(OC)c1O	none
Cc1nn(S(=O)(=O)c2ccc([N+](=O)[O-])cc2)c(C)c1Sc1ccccc1	T cruzi inh 64 (no result: Lipid droplet)
CO/N=C(\Cn1ncc(N2CCCC2)c(Br)c1=O)c1ccc(Cl)cc1	Lmaj promast 71
Cc1cccc(CN2CCCC(C(=O)c3ccc4c5c(cccc35)CC4)C2)n1 (stereo unspecified)	Lmaj promast 53
CCCCN(C)c1c(C)nc2ccc(C(=O)N(C)CCN(C)C)cn12	none (no result: Lmaj promast, Lipid droplet, DTT redox prof, T cruzi inh)
CSc1nc(N)nc(SCC(=O)CC(=O)OC(C)C)c1C#N	none
CCn1c(O)c(N=NC(=O)c2ccc(CSc3nncn3C)cc2)c2ccccc21	none
CN(C)CCC=C1c2ccccc2CCc2ccccc21	Lmaj promast 88 (no result: T cruzi inh)
C[C@H]1CN=C(N(C)C)N1CCCCc1ccccc1	none (no result: Lmaj promast, Lipid droplet, DTT redox prof, T cruzi inh)
O=C(C[n+]1cc(-c2ccccc2)n2c1CCCCC2)c1ccc(Br)cc1	Lmaj promast 99
O=c1cc(/N=C/c2coc3c(ccc4ccccc43)c2=O)[nH]c(=S)[nH]1	Lmaj promast 51
C#CCOC(=O)CN1C(=O)c2cccc3cccc(c23)C1=O	none (no result: Lmaj promast, DTT redox prof)
O=C(Nc1nc2ccc(F)cc2s1)c1cccc(S(=O)(=O)N2CCc3ccccc32)c1	none
OCC1(Cc2ccc(Cl)cc2)CCN(Cc2ccccc2F)CC1	Lmaj promast 57.1
O=c1c2c(nc3cc(-c4ccc(Cl)cc4)[nH]n13)CCS2	none
Cc1nc([N+](=O)[O-])c(Br)n1Cc1ccc(Cl)c(Cl)c1	Lmaj promast 100
COC(=O)c1ccc(OC(=O)CN2C(=O)c3ccccc3C2=O)cc1	none (no result: Lmaj promast, DTT redox prof)
O=C(NCCSCc1c(F)cccc1Cl)c1ccc(CN2CCOCC2)cc1	Lmaj promast 80
COc1cccc(-n2c(SC)nnc2-c2c[nH]c3ccccc23)c1	none (no result: Lipid droplet)
CCOCCCNC(=O)C1CCCN1S(=O)(=O)c1ccc(Cl)cc1 (stereo unspecified)	Lmaj promast 93 (no result: Lipid droplet)
Clc1ccc(CNCCCSc2ncccn2)cc1Cl	T cruzi inh 56 (no result: Lmaj promast, Lipid droplet, DTT redox prof)
COc1ccc(C(NC(C)=O)c2cc(Cl)c3cccnc3c2O)cc1OC (stereo unspecified)	T cruzi inh 57.5
O=c1c2c(nc3c(-c4cccc5ccccc45)c[nH]n13)CCC2	none
Cc1ccc(S(=O)(=O)NCC(c2cccnc2)N2CCOCC2)cc1 (stereo unspecified)	none
CC(C)(C)OC(=O)C[C@H]1C/C=C\C[C@H](CC(=O)N[C@H](CO)Cc2ccccc2)C(=O)N[C@@H](Cc2ccccc2)COC1=O	none (no result: Lmaj promast, Lipid droplet, DTT redox prof, T cruzi inh)
CCn1c(CC(=O)Nc2ccccc2)n[nH]c1=S	none
O=C1CC(c2ccco2)Cc2nc(N3CCN(Cc4ccc5c(c4)OCO5)CC3)ncc21 (stereo unspecified)	Lmaj promast 74.7 (no result: T cruzi inh)
COc1ccc(C(=O)NC(=S)Nc2ccccc2N2CCOCC2)cc1[N+](=O)[O-]	none
COC(=O)c1ccccc1NC(=O)N1c2ccccc2Sc2ccccc21	Lmaj promast 90
O=C(NCCNCc1ccc(F)cc1)c1ccco1	Lmaj promast 53.9
Cc1cc(C)c(S(=O)(=O)Nc2ccc3c(c2)CCC3)c(C)c1	Lmaj promast 91
O=C(CCl)N(c1ccc(Cl)cc1)c1c[nH]c2ccccc12	Lmaj promast 100, T cruzi inh 58
C=CCNC(=O)O/N=C/c1csc([N+](=O)[O-])c1	T cruzi inh 57 (no result: Lmaj promast, DTT redox prof)
CSc1ccccc1NC(=S)N/N=C/c1cccn1Cc1ccc(F)cc1	none
CC(=O)Nc1ccc2c(CSc3nnc(-c4cccnc4)n3-c3ccc(C)cc3C)cc(=O)oc2c1	Lmaj promast 57
FC(F)Oc1ccc(NC(=S)NCCc2ccccn2)cc1	none
CSC1=NC(C)(C)C=C(/C=C/c2ccc(Cl)cc2)N1	Lmaj promast 100.4
Cn1cnnc1SCc1ccc(C(=O)N=Nc2c(O)n(Cc3ccc(Cl)cc3)c3ccccc23)cc1	Lmaj promast 99, T cruzi inh inconclusive
NC(=O)c1c(NC(=O)Cn2cnc([N+](=O)[O-])n2)sc2c1CCCC2	none (no result: Lmaj promast, DTT redox prof)
